Assay results: ChEMBL document CHEMBL4342502, “Synthesis and Antichlamydial Activity of Molecules Based on Dysregulators of Cylindrical Proteases” (J Med Chem, 2020)
Calls of active or inactive are those of the source. No cut-off for these calls is given here.

How the values were obtained:
Staphylococcus aureus [1] = assay: Antibacterial activity against Staphylococcus aureus JE2 assessed as bacterial death up to 256 ug/ml measured after 16 hrs by broth microdilution method; assay type: functional, organism-based
How it was run: (§1)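 Broth microdilution in Mueller Hinton broth, triplicate. Direct colony suspension at 1.5 x 10^8 CFU/mL diluted to ~10^5 CFU/mL. Serial dilutions made from DMSO stocks at 1 mg/mL; vancomycin positive control, blank medium negative control. Incubated 16 h at optimum temperature. MIC is the lowest concentration without visible growth at 600 nm; mean of triplicate determinations.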

HaCaT = assay: Cytotoxicity against immortal human HaCaT cells assessed as reduction in cell viability at 50 ug/ml after 24 hrs by CCK-8 assay; assay type: cell-based
How it was run: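 HeLa 229 and HaCaT cells in DMEM with 10% FBS and 1% penicillin/streptomycin, 37 °C, 5% CO2, seeded at 5000 cells/well. Next day treated with 50 μg/mL in triplicate, with matching DMSO controls. After 24 h, CCK-8 added for 2 h; corrected absorbance read at 450 nm.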

Candida albicans = assay: Antifungal activity against Candida albicans ATCC 90028 assessed as fungal growth inhibition at 32 ug/ml measured after 16 hrs by broth microdilution method; assay type: functional, organism-based
Cryptococcus neoformans = assay: Antifungal activity against Cryptococcus neoformans var. grubii H99 ATCC […] as fungal growth inhibition at 32 ug/ml measured after 16 hrs by broth microdilution method; assay type: functional, organism-based; conditions: var. grubii H99 ATCC 208821
Klebsiella pneumoniae = assay: Antibacterial activity against Klebsiella pneumoniae ATCC 700603 assessed as bacterial growth inhibition at 32 ug/ml measured after 16 hrs by broth microdilution method; assay type: functional, organism-based
[2] = Intrinsic clearance in human liver microsomes at 1 ug/ml measured per mg protein up to 60 mins by LC-MS/MS analysis; assay type: ADME, Microsome
How it was run: (§2)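 Human liver microsomes (1.0 mg/mL protein) in 100 mM phosphate pH 7.4 with 10 mM MgCl2 and 2 mM NADPH, preincubated 10 min at 37 °C. Reaction started with compound at 1 μg/mL. Sampled at 0, 5, 15, 20, 30, 45 and 60 min and quenched in methanol with internal standard. Controls: no NADPH (negative), testosterone (positive). Analysed by LC-MS/MS, triplicate.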

Staphylococcus aureus [3] = assay: Antibacterial activity against Staphylococcus aureus JE2 assessed as bacterial growth inhibition at 32 ug/ml measured after 16 hrs by broth microdilution method; assay type: functional, organism-based; how it was run: as §1
[4] = Stability of compound in human liver microsomes at 1 ug/ml measured up to 60 mins in absence of NADPH by LC-MS/MS analysis; assay type: ADME, Microsome; conditions: 1 h; how it was run: as §2
Staphylococcus aureus [5] = assay: Antibacterial activity against methicillin-resistant Staphylococcus aureus ATCC 43300 assessed as bacterial growth inhibition at 32 ug/ml measured after 16 hrs by broth microdilution method; assay type: functional, organism-based
[6] = Stability of the compound in simulated gastric fluid at 50 uM and pH 1.2 at 37 degree C measured up to 120 mins by HPLC-ESI/MS analysis; conditions: simulated gi fluid, pH 1.2, 2 h
Acinetobacter baumannii = assay: Antibacterial activity against Acinetobacter baumannii ATCC 19606 assessed as bacterial growth inhibition at 32 ug/ml measured after 16 hrs by broth microdilution method; assay type: functional, organism-based; conditions: ATCC 19606 = CIP 70.34 = JCM 6841
Escherichia coli [7] = assay: Antibacterial activity against Escherichia coli K12 assessed as bacterial growth inhibition at 32 ug/ml measured after 16 hrs by broth microdilution method; assay type: functional, organism-based; conditions: K-12; how it was run: as §1
[8] = Stability of compound in mouse pre-heated plasma at 50 uM incubated up to 120 mins by HPLC-ESI/MS analysis; assay type: ADME, cell-free; conditions: 2 h
How it was run: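 Compounds from 2.5 mM DMSO stocks incubated at 50 μM final in mouse plasma diluted to 80% with PBS, preheated, 37 °C, shaking. Sampled at 0, 15, 30, 60, 90 and 120 min and quenched with cold acetonitrile. Centrifuged; supernatant analysed by HPLC-ESI-MS. Peak area reported relative to time zero. Enalapril positive control; triplicate.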

[9] = Hepatic intrinsic clearance in human liver microsomes at 1 ug/ml measured per kg body weight up to 60 mins by LC-MS/MS analysis; assay type: ADME, Microsome; conditions: 1 h
Chlamydia trachomatis [10] = assay: Anti-chlamydial activity against Chlamydia trachomatis Serovar LGV-L2 infected in Hep2 cells assessed as reduction in chlamydial infectivity by measuring decrease in inclusion forming units at 50 ug/ml treated at 8 hrs post-infection and 24 hrs later re-infecting fresh Hep2 cells monolayer with infected cells and measured at 24 hrs post re-infection by immunofluorescence staining based microscopy analysis; assay type: functional, organism-based
How it was run: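 HEp-2 cells in DMEM with 10% FBS, infected with C. trachomatis L2 at MOI 1. Compounds added 8 hpi in triplicate; DMSO stocks at 50 mg/mL. At 24 hpi lysates collected in sucrose storage medium, frozen at −80 °C, and used to infect fresh HEp-2 monolayers in 10-fold dilutions. After 24 h, stained with goat anti-MOMP and Alexa488 secondary. Inclusions counted in 15 fields at 20x; IFU = mean count per field corrected for dilution.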

Escherichia coli [11] = assay: Antibacterial activity against Escherichia coli ATCC 25922 assessed as bacterial growth inhibition at 32 ug/ml measured after 16 hrs by broth microdilution method; assay type: functional, organism-based
Pseudomonas aeruginosa = assay: Antibacterial activity against Pseudomonas aeruginosa ATCC 27853 assessed as bacterial growth inhibition at 32 ug/ml measured after 16 hrs by broth microdilution method; assay type: functional, organism-based
Escherichia coli [12] = assay: Antibacterial activity against Escherichia coli K12 assessed as bacterial death up to 256 ug/ml measured after 16 hrs by broth microdilution method; assay type: functional, organism-based; conditions: K-12; how it was run: as §1
[13] = Half life in human liver microsomes at 1 ug/ml measured up to 60 mins by LC-MS/MS analysis; assay type: ADME, Microsome; how it was run: as §2
[14] = Drug metabolism in human liver microsomes assessed as amount of drug modified at 1 ug/ml […] in presence of NADPH by LC-MS/MS analysis; assay type: ADME, Microsome; conditions: read-out: Drug metabolism
Chlamydia trachomatis [15] = assay: Anti-chlamydial activity against Chlamydia trachomatis Serovar LGV-L2 infected in Hep2 cells assessed as inhibition of chlamydial inclusion at 50 ug/ml treated at 8 hrs post infection and measured at 24 hrs post-infection by immunofluorescence assay; assay type: functional, organism-based
How it was run: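 HEp-2 cells infected with C. trachomatis serovar L2. Compounds at 50 μg/mL added 8 hpi; inclusion number and size assessed by immunofluorescence at 24 hpi against untreated cells. Cell morphology and viability checked by phase-contrast microscopy.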

[16] = (§3) Activation of recombinant mouse C-terminal 6xHis-tagged ClpP expressed in Escherichia coli assessed as induction of casein degradation at 0.1 to 1 uM using FITC-labelled casein as substrate pretreated with enzyme for 30 mins followed by substrate addition and measured every 3 mins for 3 hrs in absence of AAA+ chaperone by fluorescence based tecan-plate reader assay
How it was run: (§4)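 Recombinant C-terminal His6-tagged ClpP, expressed in a clpAPX-null E. coli strain and purified (mammalian ClpP without mitochondrial signal, codon-optimized). ClpP at 1 or 0.1 μM (E. coli), 1 μM (human, mouse) or 6 μM (chlamydial ClpP1 and ClpP2) preincubated with compound or DMSO, 30 min, 32 °C, in HEPES pH 7.6/KCl/MgCl2/DTT/glycerol buffer. 20 μM FITC-casein then added. Fluorescence (ex 490/em 525 nm) read every 3 min for 3 h. At least three runs on at least two protein preparations.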

[17] = biological target: ATP-dependent Clp protease proteolytic subunit (Escherichia coli (strain K12)) (UniProt P0A6G7); assay: as §3, with “recombinant” for “recombinant mouse C-terminal 6xHis-tagged ClpP expressed in”, “coli ClpP” for “coli”; how it was run: as §4
ATP-dependent Clp protease proteolytic subunit (Escherichia coli (strain K12)), sequence (P0A6G7 whole entry): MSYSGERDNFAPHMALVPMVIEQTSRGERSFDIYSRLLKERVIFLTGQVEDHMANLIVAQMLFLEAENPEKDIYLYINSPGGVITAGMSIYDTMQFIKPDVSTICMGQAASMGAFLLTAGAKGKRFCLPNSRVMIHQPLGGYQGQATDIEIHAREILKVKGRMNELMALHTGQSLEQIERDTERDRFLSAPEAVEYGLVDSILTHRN

[18] = as §3, with “human” for “mouse”; how it was run: as §4

Compound	Activity (Staphylococcus aureus [1])	Activity (HaCaT)	inhibition (Candida albicans)	inhibition (Cryptococcus neoformans)	inhibition (Klebsiella pneumoniae)	inhibition (Staphylococcus aureus [3])	Stability [4]	inhibition (Staphylococcus aureus [5])	inhibition (Acinetobacter baumannii)	inhibition (Escherichia coli [7])	CLH [9]	inhibition (Chlamydia trachomatis [10])	inhibition (Escherichia coli [11])	inhibition (Pseudomonas aeruginosa)	Activity (Escherichia coli [12])	metabolised at 10 min, 1 ug/ml [14]	inhibition (Chlamydia trachomatis [15])	further results
CC(C)(C(=O)N1CCN(c2ccc(Cl)c(Cl)c2)CC1)S(=O)(=O)c1ccc(C(F)(F)F)cn1	inactive	Non-Toxic	inactive	inactive	inactive	inactive	Stable	inactive	inactive	inactive	874 mL/min/kg	Active	inactive	inactive	inactive	90%	Active	microsomal CLint at 1 ug/ml ([2]; liver microsomes, read-out: CLH): 112 µL/min/mg; Stability [6]: Stable; Stability [8]: Stable; half-life at 1 ug/ml ([13]; liver microsomes): 6.25 min
Cc1ccc(CN2CCN(C(=O)C(C)(C)S(=O)(=O)c3ccc(C(F)(F)F)cn3)CC2)cc1	inactive	Non-Toxic	inactive	inactive	inactive	inactive	–	inactive	inactive	inactive	–	–	inactive	inactive	inactive	–	Active	–
CC(C)(C(=O)NCCOc1ccccc1)S(=O)(=O)c1ccc(C(F)(F)F)cn1	inactive	–	inactive	inactive	inactive	inactive	Stable	inactive	inactive	inactive	1460 mL/min/kg	Active	inactive	inactive	inactive	90%	Active	microsomal intrinsic clearance ([2]; microsomes, 1 h): 185.6 µL/min; t1/2 ([13]; microsomes, 1 h): 3.73 min
CC(C)(C(=O)NCCSc1ccc(Cl)cc1)S(=O)(=O)c1ccccc1	–	–	inactive	inactive	inactive	inactive	–	inactive	inactive	inactive	–	–	inactive	inactive	–	–	inactive	Activity [16]: Not Active; Activity [17]: inactive; Activity [18]: Not Active
